Our source for the Activity, IC50 and MIC values is ChEMBL document CHEMBL1150807, “Daucane sesquiterpenes from Ferula hermonis” (J Nat Prod, 2001).

Converted amounts (≈) assume the structure as drawn. The source made the active and inactive calls.

For assay [1], the system named is Staphylococcus aureus. The assay is described as follows: Antimicrobial activity against Staphylococcus aureus ATCC 29213. Type of assay: functional, organism-based. The procedure, abridged:
(§1)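 Broth microdilution in duplicate. Samples are dissolved in DMSO, serially diluted in normal saline, and mixed with inoculum from subcultured organism diluted in its incubation broth. The top final concentration is 50 µg/mL for pure compounds and 500 µg/mL for crude extracts. Controls are tetracycline, growth and media blank. OD630 is read before and after incubation, and percent growth is plotted against concentration to give IC50/MIC. MBC is found by plating 5 µL from each duplicate on agar.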

The test system of assay [2] is Staphylococcus aureus. As to the kind of experiment: Antimicrobial activity against methicillin-resistant Staphylococcus aureus ATCC 43300. Type of assay: functional, organism-based. The method in brief: as §1
The next assay concerns Candida albicans. As to the kind of experiment: Antimicrobial activity against Candida albicans ATCC 90028. Type of assay: functional. The procedure, abridged:
(§2)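 Subcultured organism diluted in its incubation broth for the inoculum. Samples were dissolved in DMSO, serially diluted in normal saline and tested in duplicate, starting at a final 50 µg/mL for pure compounds and 500 µg/mL for extracts. Growth and media-only controls were included. OD630 was read before and after incubation, and IC50/MIC was taken from percent growth versus concentration. MFC/MBC came from 5 µL subcultured onto agar.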

The subject of a further assay is Cryptococcus neoformans. As to the kind of experiment: Antimicrobial activity against Cryptococcus neoformans ATCC 90113. Type of assay: functional. The method in brief: as §2
Another assay concerns Aspergillus fumigatus. The assay is described as follows: Antimicrobial activity against Aspergillus fumigatus ATCC 90906. Type of assay: functional. The procedure, abridged:
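Growth was removed from a slant into 50 mL YPD broth for the inoculum. DMSO-dissolved samples were serially diluted in saline and run in duplicate, starting at a final 50 µg/mL for pure compounds and 500 µg/mL for extracts. Amphotericin B reference, growth and blank controls were included. Endpoints were read visually. MFC came from 5 µL of each duplicate transferred to agar.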

The subject of the next assay is Pseudomonas aeruginosa. As to the kind of experiment: Antimicrobial activity against Pseudomonas aeruginosa ATCC 27853. Type of assay: functional. The method in brief:
as §2

Assay [3] deals with Mycobacterium intracellulare. The assay is described as follows: Antimicrobial activity against Mycobacterium intracellular ATCC 23068. Type of assay: functional. The procedure, abridged: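 Inoculum was subcultured organism diluted in its incubation broth. Samples were dissolved in DMSO, serially diluted in saline and run in duplicate, with final concentrations starting at 50 µg/mL for pure compounds and 500 µg/mL for extracts. Tetracycline reference, growth and blank controls were included. Plates were inspected visually. MBC came from 5 µL of each well plated on agar.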

With `COc1cc(C(=O)OCC2=CC[C@@]3(C)CCC(C(C)C)=C3CC2)ccc1O`, the result in the assay with Staphylococcus aureus [1], in the assay with Staphylococcus aureus [2], in the assay with Candida albicans, in the assay on Cryptococcus neoformans, with Aspergillus fumigatus and in the assay with Pseudomonas aeruginosa was inactive. Moreover, in assay [3], the result was inactive.
Turning to `CC(C)[C@]1(O)CC[C@]2(C)C[C@@H]3O[C@]3(C)C[C@H](O)[C@H]21`, the result in the assay with Staphylococcus aureus [1], in the assay on Staphylococcus aureus [2], in the assay on Candida albicans, in the assay on Cryptococcus neoformans, in the assay on Aspergillus fumigatus and in the assay on Pseudomonas aeruginosa was inactive. Moreover, in assay [3], the outcome was inactive.
Regarding `CC1=CC[C@@]2(C)CC[C@@](O)(C(C)C)[C@@H]2[C@@H](O)C1`, the outcome with Staphylococcus aureus [1], in the assay on Staphylococcus aureus [2], in the assay on Candida albicans, in the assay with Cryptococcus neoformans, in the assay with Aspergillus fumigatus and with Pseudomonas aeruginosa was inactive. Moreover, the outcome in assay [3] was inactive.
`CC(C)C1=C2CCC(COC(=O)c3ccc(O)cc3)=CC[C@@]2(C)CC1`: the values for the IC50 in the assay with Staphylococcus aureus [1] and with Staphylococcus aureus [2] were 1.5 µg/mL (≈ 4.41 µM) and 2 µg/mL (≈ 5.87 µM), respectively. Further, the MIC (against Candida albicans; against Cryptococcus neoformans; in the assay on Aspergillus fumigatus; in the assay on Pseudomonas aeruginosa; in assay [3]) was 6.25 µg/mL (≈ 18.4 µM) throughout.
Regarding `CC1=CC[C@@]2(C)CC[C@@](O)(C(C)C)[C@@H]2[C@@H](OC(=O)c2ccccc2)C1`, the outcome with Staphylococcus aureus [1], with Staphylococcus aureus [2], with Candida albicans, with Cryptococcus neoformans, in the assay on Aspergillus fumigatus and in the assay on Pseudomonas aeruginosa was inactive. Also, in assay [3], the result was inactive.

A word on the IC50: it is the concentration that inhibits the measured activity by half. Read a low IC50 as greater potency in that assay. Usually MIC stands for the smallest concentration in the dilution series that meets the test's criterion for growth inhibition. Read a low MIC as greater potency.
